From ChEMBL document CHEMBL4257452, “A mini-library system to investigate non-essential residues of lipid-phosphatidylserine (PS) binding peptide-peptoid hybrid PPS1” (Medchemcomm, 2017) come the findings set out here.

Activity calls are given as the source filed them. The calls are words filed in the database; no cut-off is given here. Starred links: 1 amine or outer side, 2 acyl side, 3 side chain; linkers in the order of their positions; H or OH if unused. Positions of bridges follow the written chain, without caps; N, C: chain ends. Non-standard residues stand in square brackets, D forms with d. Residues, ends and D or L forms follow the SMILES beside them. Chains are numbered I, II in the order given. Gly(N-piperonyl) = O=C(O)CNCc1ccc2c(c1)OCO2; N(4-MeOBn)Gly = COc1ccc(CNCC(=O)O)cc1; X3 = CC(c1ccccc1)N(CC(=O)[*:2])[*:1]; Gly(NCH2CH2Ph) = O=C(O)CNCCc1ccccc1; X8 = O=C(CN(CC1CCNCC1)[*:1])[*:2]; Gly(N-(CH2)3OMe) = COCCCNCC(=O)O; Nrpe = C[C@@H](NCC(=O)O)c1ccccc1; X7 = O=C(CN(c1nccs1)[*:1])[*:2]; Gly(N-cPent) = O=C(O)CNC1CCCC1; NAllylGly = C=CCNCC(=O)O; Nme = COCCNCC(=O)O; Sar = CNCC(=O)O

The test system of the test is HCC4017. The test can be described thus: Cytotoxicity against human HCC4017 cells assessed as reduction in cell viability at 20 uM after 24 hrs by MTS assay. The class given is functional, cell-based. The procedure, abridged:
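HCC4017 cells (RPMI, 5% FBS) and HBEC-3KT normal lung cells (KSFM with recombinant human EGF and bovine pituitary extract) were plated at 10 000 cells/well in triplicate and left to adhere overnight. They were exposed to 1 or 20 μM compound for 24 h. MTS reagent was then added for 2 h and absorbance read at 490 nm. Viability is % of untreated control wells.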
In general terms: Formazan colour is commonly taken as a measure of viable cells.
For the compound `COCCN(CC(=O)NC(CCCCN)C(=O)NC(CCCCN)C(=O)NC(CCSC)C(=O)NCCCCC(NC(=O)C(CCSC)NC(=O)C(CCCCN)NC(=O)C(CCCCN)NC(=O)CN(CCOC)C(=O)CN(Cc1ccc(OC)cc1)C(=O)CN(C(=O)CN(Cc1ccc2c(c1)OCO2)C(=O)CNC(C)c1ccccc1)C(C)c1ccccc1)C(N)=O)C(=O)CN(Cc1ccc(OC)cc1)C(=O)CN(C(=O)CN(Cc1ccc2c(c1)OCO2)C(=O)CNC(C)c1ccccc1)C(C)c1ccccc1` (stereo not drawn) (I: H-[X3][Gly(N-piperonyl)][X3][N(4-MeOBn)Gly][Nme]KKMK-NH2 / II: H-[X3][Gly(N-piperonyl)][X3][N(4-MeOBn)Gly][Nme]KKM; amide I:9-II:C; configuration not given here), the result was Active.

Consider `COc1ccc(CN(CC(=O)N(CC(=O)N[C@@H](CCCCN)C(=O)N[C@H](CCCCN)C(=O)N[C@@H](CCSC)C(=O)NCCCC[C@H](NC(=O)[C@H](CCSC)NC(=O)[C@@H](CCCCN)NC(=O)[C@H](CCCCN)NC(=O)CN(Cc2ccc3c(c2)OCO3)C(=O)CN(Cc2ccc(OC)cc2)C(=O)CN(C(=O)CN(Cc2ccc3c(c2)OCO3)C(=O)CN[C@H](C)c2ccccc2)[C@H](C)c2ccccc2)C(N)=O)Cc2ccc3c(c2)OCO3)C(=O)CN(C(=O)CN(Cc2ccc3c(c2)OCO3)C(=O)CN[C@H](C)c2ccccc2)[C@H](C)c2ccccc2)cc1` (I: H-[Nrpe][Gly(N-piperonyl)][Nrpe][N(4-MeOBn)Gly][Gly(N-piperonyl)]K[dK]MK-NH2 / II: H-[Nrpe][Gly(N-piperonyl)][Nrpe][N(4-MeOBn)Gly][Gly(N-piperonyl)]K[dK]M; amide I:9-II:C), for which the result was Active.

For the compound `COc1ccc(CN(CC(=O)N(C)CC(=O)NC(CCCCN)C(=O)NC(CCCCN)C(=O)NC(CCSC)C(=O)NCCCCC(NC(=O)C(CCSC)NC(=O)C(CCCCN)NC(=O)C(CCCCN)NC(=O)CN(C)C(=O)CN(Cc2ccc(OC)cc2)C(=O)CN(C(=O)CN(Cc2ccc3c(c2)OCO3)C(=O)CNC(C)c2ccccc2)C(C)c2ccccc2)C(N)=O)C(=O)CN(C(=O)CN(Cc2ccc3c(c2)OCO3)C(=O)CNC(C)c2ccccc2)C(C)c2ccccc2)cc1` (stereo not drawn) (I: H-[X3][Gly(N-piperonyl)][X3][N(4-MeOBn)Gly][Sar]KKMK-NH2 / II: H-[X3][Gly(N-piperonyl)][X3][N(4-MeOBn)Gly][Sar]KKM; amide I:9-II:C; configuration not given here), the outcome was Active.

With `COCCCN(CC(=O)NC(CCCCN)C(=O)NC(CCCCN)C(=O)NC(CCSC)C(=O)NCCCCC(NC(=O)C(CCSC)NC(=O)C(CCCCN)NC(=O)C(CCCCN)NC(=O)CN(CCCOC)C(=O)CN(Cc1ccc(OC)cc1)C(=O)CN(C(=O)CN(Cc1ccc2c(c1)OCO2)C(=O)CNC(C)c1ccccc1)C(C)c1ccccc1)C(N)=O)C(=O)CN(Cc1ccc(OC)cc1)C(=O)CN(C(=O)CN(Cc1ccc2c(c1)OCO2)C(=O)CNC(C)c1ccccc1)C(C)c1ccccc1` (stereo not drawn) (I: H-[X3][Gly(N-piperonyl)][X3][N(4-MeOBn)Gly][Gly(N-(CH2)3OMe)]KKMK-NH2 / II: H-[X3][Gly(N-piperonyl)][X3][N(4-MeOBn)Gly][Gly(N-(CH2)3OMe)]KKM; amide I:9-II:C; configuration not given here), the result was Active. `COc1ccc(CN(CC(=O)N(CC(=O)NC(CCCCN)C(=O)NC(CCCCN)C(=O)NC(CCSC)C(=O)NCCCCC(NC(=O)C(CCSC)NC(=O)C(CCCCN)NC(=O)C(CCCCN)NC(=O)CN(CC2CCNCC2)C(=O)CN(Cc2ccc(OC)cc2)C(=O)CN(C(=O)CN(Cc2ccc3c(c2)OCO3)C(=O)CNC(C)c2ccccc2)C(C)c2ccccc2)C(N)=O)CC2CCNCC2)C(=O)CN(C(=O)CN(Cc2ccc3c(c2)OCO3)C(=O)CNC(C)c2ccccc2)C(C)c2ccccc2)cc1` (stereo not drawn) (I: H-[X3][Gly(N-piperonyl)][X3][N(4-MeOBn)Gly][X8]KKMK-NH2 / II: H-[X3][Gly(N-piperonyl)][X3][N(4-MeOBn)Gly][X8]KKM; amide I:9-II:C; configuration not given here): the outcome was Active. The result for `COc1ccc(CN(CC(=O)N(CC(=O)NC(CCCCN)C(=O)NC(CCCCN)C(=O)NC(CCSC)C(=O)NCCCCC(NC(=O)C(CCSC)NC(=O)C(CCCCN)NC(=O)C(CCCCN)NC(=O)CN(C(=O)CN(Cc2ccc(OC)cc2)C(=O)CN(C(=O)CN(Cc2ccc3c(c2)OCO3)C(=O)CNC(C)c2ccccc2)C(C)c2ccccc2)c2nccs2)C(N)=O)c2nccs2)C(=O)CN(C(=O)CN(Cc2ccc3c(c2)OCO3)C(=O)CNC(C)c2ccccc2)C(C)c2ccccc2)cc1` (stereo not drawn) (I: H-[X3][Gly(N-piperonyl)][X3][N(4-MeOBn)Gly][X7]KKMK-NH2 / II: H-[X3][Gly(N-piperonyl)][X3][N(4-MeOBn)Gly][X7]KKM; amide I:9-II:C; configuration not given here) reads “Active”. As to `C=CCN(CC(=O)NC(CCCCN)C(=O)NC(CCCCN)C(=O)NC(CCSC)C(=O)NCCCCC(NC(=O)C(CCSC)NC(=O)C(CCCCN)NC(=O)C(CCCCN)NC(=O)CN(CC=C)C(=O)CN(Cc1ccc(OC)cc1)C(=O)CN(C(=O)CN(Cc1ccc2c(c1)OCO2)C(=O)CNC(C)c1ccccc1)C(C)c1ccccc1)C(N)=O)C(=O)CN(Cc1ccc(OC)cc1)C(=O)CN(C(=O)CN(Cc1ccc2c(c1)OCO2)C(=O)CNC(C)c1ccccc1)C(C)c1ccccc1` (stereo not drawn) (I: H-[X3][Gly(N-piperonyl)][X3][N(4-MeOBn)Gly][NAllylGly]KKMK-NH2 / II: H-[X3][Gly(N-piperonyl)][X3][N(4-MeOBn)Gly][NAllylGly]KKM; amide I:9-II:C; configuration not given here), the outcome was Active.

Take `COc1ccc(CN(CC(=O)N(CCc2ccccc2)CC(=O)NC(CCCCN)C(=O)NC(CCCCN)C(=O)NC(CCSC)C(=O)NCCCCC(NC(=O)C(CCSC)NC(=O)C(CCCCN)NC(=O)C(CCCCN)NC(=O)CN(CCc2ccccc2)C(=O)CN(Cc2ccc(OC)cc2)C(=O)CN(C(=O)CN(Cc2ccc3c(c2)OCO3)C(=O)CNC(C)c2ccccc2)C(C)c2ccccc2)C(N)=O)C(=O)CN(C(=O)CN(Cc2ccc3c(c2)OCO3)C(=O)CNC(C)c2ccccc2)C(C)c2ccccc2)cc1` (stereo not drawn) (I: H-[X3][Gly(N-piperonyl)][X3][N(4-MeOBn)Gly][Gly(NCH2CH2Ph)]KKMK-NH2 / II: H-[X3][Gly(N-piperonyl)][X3][N(4-MeOBn)Gly][Gly(NCH2CH2Ph)]KKM; amide I:9-II:C; configuration not given here): the result was Active. Consider `COc1ccc(CN(CC(=O)NC(CCCCN)C(=O)NC(CCCCN)C(=O)NC(CCSC)C(=O)NCCCCC(NC(=O)C(CCSC)NC(=O)C(CCCCN)NC(=O)C(CCCCN)NC(=O)CN(Cc2ccc(OC)cc2)C(=O)CN(Cc2ccc(OC)cc2)C(=O)CN(C(=O)CN(Cc2ccc3c(c2)OCO3)C(=O)CNC(C)c2ccccc2)C(C)c2ccccc2)C(N)=O)C(=O)CN(Cc2ccc(OC)cc2)C(=O)CN(C(=O)CN(Cc2ccc3c(c2)OCO3)C(=O)CNC(C)c2ccccc2)C(C)c2ccccc2)cc1` (stereo not drawn) (I: H-[X3][Gly(N-piperonyl)][X3][N(4-MeOBn)Gly][N(4-MeOBn)Gly]KKMK-NH2 / II: H-[X3][Gly(N-piperonyl)][X3][N(4-MeOBn)Gly][N(4-MeOBn)Gly]KKM; amide I:9-II:C; configuration not given here), for which the result was Active. The result for `COc1ccc(CN(CC(=O)N(CC(=O)NC(CCCCN)C(=O)NC(CCCCN)C(=O)NC(CCSC)C(=O)NCCCCC(NC(=O)C(CCSC)NC(=O)C(CCCCN)NC(=O)C(CCCCN)NC(=O)CN(C(=O)CN(Cc2ccc(OC)cc2)C(=O)CN(C(=O)CN(Cc2ccc3c(c2)OCO3)C(=O)CNC(C)c2ccccc2)C(C)c2ccccc2)C(C)c2ccccc2)C(N)=O)C(C)c2ccccc2)C(=O)CN(C(=O)CN(Cc2ccc3c(c2)OCO3)C(=O)CNC(C)c2ccccc2)C(C)c2ccccc2)cc1` (stereo not drawn) (I: H-[X3][Gly(N-piperonyl)][X3][N(4-MeOBn)Gly][X3]KKMK-NH2 / II: H-[X3][Gly(N-piperonyl)][X3][N(4-MeOBn)Gly][X3]KKM; amide I:9-II:C; configuration not given here) reads “Active”.

`COc1ccc(CN(CC(=O)N(CC(=O)NC(CCCCN)C(=O)NC(CCCCN)C(=O)NC(CCSC)C(=O)NCCCCC(NC(=O)C(CCSC)NC(=O)C(CCCCN)NC(=O)C(CCCCN)NC(=O)CN(C(=O)CN(Cc2ccc(OC)cc2)C(=O)CN(C(=O)CN(Cc2ccc3c(c2)OCO3)C(=O)CNC(C)c2ccccc2)C(C)c2ccccc2)C2CCCC2)C(N)=O)C2CCCC2)C(=O)CN(C(=O)CN(Cc2ccc3c(c2)OCO3)C(=O)CNC(C)c2ccccc2)C(C)c2ccccc2)cc1` (stereo not drawn) (I: H-[X3][Gly(N-piperonyl)][X3][N(4-MeOBn)Gly][Gly(N-cPent)]KKMK-NH2 / II: H-[X3][Gly(N-piperonyl)][X3][N(4-MeOBn)Gly][Gly(N-cPent)]KKM; amide I:9-II:C; configuration not given here): the result was Active. In the case of `COc1ccc(CN(CC(=O)N2CCCC2C(=O)NC(CCCCN)C(=O)NC(CCCCN)C(=O)NC(CCSC)C(=O)NCCCCC(NC(=O)C(CCSC)NC(=O)C(CCCCN)NC(=O)C(CCCCN)NC(=O)C2CCCN2C(=O)CN(Cc2ccc(OC)cc2)C(=O)CN(C(=O)CN(Cc2ccc3c(c2)OCO3)C(=O)CNC(C)c2ccccc2)C(C)c2ccccc2)C(N)=O)C(=O)CN(C(=O)CN(Cc2ccc3c(c2)OCO3)C(=O)CNC(C)c2ccccc2)C(C)c2ccccc2)cc1` (stereo not drawn) (I: H-[X3][Gly(N-piperonyl)][X3][N(4-MeOBn)Gly]PKKMK-NH2 / II: H-[X3][Gly(N-piperonyl)][X3][N(4-MeOBn)Gly]PKKM; amide I:9-II:C; configuration not given here) it was “Active”; in that of `COc1ccc(CN(CC(=O)NC(Cc2ccc(O)cc2)C(=O)NC(CCCCN)C(=O)NC(CCCCN)C(=O)NC(CCSC)C(=O)NCCCCC(NC(=O)C(CCSC)NC(=O)C(CCCCN)NC(=O)C(CCCCN)NC(=O)C(Cc2ccc(O)cc2)NC(=O)CN(Cc2ccc(OC)cc2)C(=O)CN(C(=O)CN(Cc2ccc3c(c2)OCO3)C(=O)CNC(C)c2ccccc2)C(C)c2ccccc2)C(N)=O)C(=O)CN(C(=O)CN(Cc2ccc3c(c2)OCO3)C(=O)CNC(C)c2ccccc2)C(C)c2ccccc2)cc1` (stereo not drawn) (I: H-[X3][Gly(N-piperonyl)][X3][N(4-MeOBn)Gly]YKKMK-NH2 / II: H-[X3][Gly(N-piperonyl)][X3][N(4-MeOBn)Gly]YKKM; amide I:9-II:C; configuration not given here), “Active”.
